The structures appear in SMILES notation. Bounds are passed on as bounds.

The target of one experiment is Cycloartenol synthase (Arabidopsis thaliana, UniProt P38605). Description: Inhibition of Arabidopsis thaliana cycloartenol synthase expressed in Saccharomyces cerevisiae SMY8. An outline of the steps:
(§1)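 Cell-free homogenates of recombinant OSC-defective S. cerevisiae SMY8 strains, each expressing one OSC: lanosterol cyclase from S. cerevisiae, T. cruzi or P. carinii, or cycloartenol cyclase from A. thaliana. Cyclase activity was measured in homogenates with inhibitor present and IC50 derived. Values are means of two separate experiments, each with duplicate incubations; maximum deviation from the mean under 10%.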

Experiment [1] is described as follows: Inhibition of Trypanosoma cruzi OSC expressed in Saccharomyces cerevisiae SMY8. Put shortly: as §1
Experiment [2] in a line: Inhibition of Pneumocystis carinii OSC expressed in Saccharomyces cerevisiae SMY8. Put shortly:
as §1

A further experiment addresses T1, Lanosterol synthase ERG7 (Saccharomyces cerevisiae S288c, UniProt P38604).
T1 sequence (P38604 whole entry): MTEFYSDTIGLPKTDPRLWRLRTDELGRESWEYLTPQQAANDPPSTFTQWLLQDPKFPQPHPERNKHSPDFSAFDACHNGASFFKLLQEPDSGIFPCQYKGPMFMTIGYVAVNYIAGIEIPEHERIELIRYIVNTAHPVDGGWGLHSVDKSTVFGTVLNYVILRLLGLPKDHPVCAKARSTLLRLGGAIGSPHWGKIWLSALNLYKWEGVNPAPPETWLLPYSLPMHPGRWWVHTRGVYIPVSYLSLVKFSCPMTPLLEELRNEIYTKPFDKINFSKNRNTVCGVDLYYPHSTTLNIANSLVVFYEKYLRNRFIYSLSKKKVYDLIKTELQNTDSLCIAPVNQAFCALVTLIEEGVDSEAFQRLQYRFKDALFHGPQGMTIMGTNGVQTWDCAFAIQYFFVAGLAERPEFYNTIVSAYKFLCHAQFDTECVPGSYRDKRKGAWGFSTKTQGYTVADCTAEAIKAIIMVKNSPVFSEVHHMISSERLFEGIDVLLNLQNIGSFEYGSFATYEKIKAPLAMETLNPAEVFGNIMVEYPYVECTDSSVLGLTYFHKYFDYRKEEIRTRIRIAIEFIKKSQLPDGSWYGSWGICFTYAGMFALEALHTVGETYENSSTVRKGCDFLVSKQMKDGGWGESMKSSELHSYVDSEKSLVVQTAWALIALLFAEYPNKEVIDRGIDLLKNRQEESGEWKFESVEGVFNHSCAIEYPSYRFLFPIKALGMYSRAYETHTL
The experiment in a line: Inhibition of yeast OSC expressed in Saccharomyces cerevisiae SMY8. Put shortly: as §1

Another experiment concerns the target T2, Lanosterol synthase (Homo sapiens, UniProt P48449).
T2 sequence (P48449 whole entry): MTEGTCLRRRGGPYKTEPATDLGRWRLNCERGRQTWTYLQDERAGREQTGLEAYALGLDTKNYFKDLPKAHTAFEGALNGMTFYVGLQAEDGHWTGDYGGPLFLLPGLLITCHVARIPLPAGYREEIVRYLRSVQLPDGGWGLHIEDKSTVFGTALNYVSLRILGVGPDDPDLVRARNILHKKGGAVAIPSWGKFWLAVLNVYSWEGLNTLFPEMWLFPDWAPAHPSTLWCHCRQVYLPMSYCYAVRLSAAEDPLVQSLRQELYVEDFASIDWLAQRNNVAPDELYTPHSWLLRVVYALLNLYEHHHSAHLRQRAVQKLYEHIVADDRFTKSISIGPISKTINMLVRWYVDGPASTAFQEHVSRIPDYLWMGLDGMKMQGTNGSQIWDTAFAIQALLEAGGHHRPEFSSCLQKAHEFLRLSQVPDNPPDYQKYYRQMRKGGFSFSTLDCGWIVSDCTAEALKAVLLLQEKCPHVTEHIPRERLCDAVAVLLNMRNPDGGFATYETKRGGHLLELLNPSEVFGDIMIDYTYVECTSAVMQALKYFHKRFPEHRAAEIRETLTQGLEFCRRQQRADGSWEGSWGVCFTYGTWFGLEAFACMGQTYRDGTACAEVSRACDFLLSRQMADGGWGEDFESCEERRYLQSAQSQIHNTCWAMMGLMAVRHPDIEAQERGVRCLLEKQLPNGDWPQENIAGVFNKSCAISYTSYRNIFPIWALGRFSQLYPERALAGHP
Description: Inhibition of human OSC expressed in Saccharomyces cerevisiae SMY8.

A short description of experiment [3]: Selectivity ratio of IC50 for human OSC to IC50 for Pneumocystis carinii OSC.

Cycloartenol synthase, sequence (P38605 whole entry): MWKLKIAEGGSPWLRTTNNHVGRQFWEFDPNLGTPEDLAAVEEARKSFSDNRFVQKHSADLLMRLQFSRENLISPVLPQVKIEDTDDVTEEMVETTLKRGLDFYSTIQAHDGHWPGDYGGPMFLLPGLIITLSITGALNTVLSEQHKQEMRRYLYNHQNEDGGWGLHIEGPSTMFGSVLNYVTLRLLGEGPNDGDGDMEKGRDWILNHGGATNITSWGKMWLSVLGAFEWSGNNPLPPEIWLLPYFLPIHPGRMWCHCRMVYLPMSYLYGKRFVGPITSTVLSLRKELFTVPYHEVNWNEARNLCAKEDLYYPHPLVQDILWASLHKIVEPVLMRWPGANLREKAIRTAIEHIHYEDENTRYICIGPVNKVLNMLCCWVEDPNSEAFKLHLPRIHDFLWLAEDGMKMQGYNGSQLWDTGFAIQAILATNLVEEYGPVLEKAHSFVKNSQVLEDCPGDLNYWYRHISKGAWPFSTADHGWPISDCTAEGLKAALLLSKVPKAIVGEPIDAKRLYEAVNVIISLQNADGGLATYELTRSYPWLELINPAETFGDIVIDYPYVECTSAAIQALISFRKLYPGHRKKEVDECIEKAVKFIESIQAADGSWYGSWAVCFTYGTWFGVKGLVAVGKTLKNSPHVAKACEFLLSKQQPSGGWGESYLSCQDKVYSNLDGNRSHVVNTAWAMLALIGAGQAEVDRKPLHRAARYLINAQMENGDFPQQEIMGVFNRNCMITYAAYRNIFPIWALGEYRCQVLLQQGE

Turning to `C=CCN(C)CCCCCCOc1ccc(C(=O)c2ccc(Br)cc2)c(F)c1`, the IC50 (as a rule, the point on the concentration scale where inhibition reaches its midpoint) against Cycloartenol synthase stood at 1750 nM; in experiment [1], 900 nM; in experiment [2], 340 nM; at Lanosterol synthase ERG7, 210 nM.
Turning to `CN(C/C=C/COc1ccc(C(=O)c2ccc(Br)cc2)cc1)C1CC1`, the 50% inhibitory concentration (IC50) against Cycloartenol synthase turned out to be 260 nM; in experiment [1], 1500 nM; in experiment [2], 200 nM; on Lanosterol synthase, 270 nM; on Lanosterol synthase ERG7, 180 nM.
As for `Brc1ccc(-c2nsc3cc(OCCCCN4CCOCC4)ccc23)cc1`, the IC50 on Cycloartenol synthase came out at 480 nM; in experiment [1], 1100 nM; in experiment [2] it was 70 nM; at Lanosterol synthase, 120 nM; against Lanosterol synthase ERG7, 600 nM.
As to `CCN(CC#Cc1ccc2c(-c3ccc(Br)cc3)nsc2c1)CCO`, the half-inhibitory concentration (IC50) was 550 nM on Cycloartenol synthase; 2300 nM in experiment [1]; 800 nM in experiment [2]; 4600 nM on Lanosterol synthase; 300 nM on Lanosterol synthase ERG7.
With `CCN(CCO)CCCCC[C@H]1CC[C@H](N(C)C(=O)Oc2ccc(Cl)cc2)CC1`, the concentration for half-maximal inhibition (IC50) turned out to be 700 nM against Cycloartenol synthase; 2000 nM in experiment [1]; 2500 nM in experiment [2]; 4120 nM at Lanosterol synthase; 100 nM at Lanosterol synthase ERG7.
`CCN(CCO)C(C)(C)C#Cc1ccc2c(-c3ccc(Br)cc3)nsc2c1`: the IC50 on Cycloartenol synthase was found to be 1250 nM; in experiment [1] it was 4200 nM; in experiment [2], 1000 nM; at Lanosterol synthase, 11500 nM; on Lanosterol synthase ERG7, 2200 nM.
Consider `CCN(CC)CCCCC[C@H]1CC[C@H](N(C)S(=O)(=O)c2ccc(C(F)(F)F)cc2)CC1`, for which the IC50 amounted to 1000 nM at Cycloartenol synthase; 2400 nM in experiment [1]; 600 nM in experiment [2]; 2440 nM on Lanosterol synthase; 3600 nM on Lanosterol synthase ERG7.
For `O=C(c1ccc(Cl)cc1)N1CCC(=Cc2ccc(C3=NCCO3)cc2)CC1`, the IC50 on Cycloartenol synthase was 2500 nM; in experiment [1], more than 5000 nM; in experiment [2] it was more than 5000 nM; against Lanosterol synthase, 1150 nM; against Lanosterol synthase ERG7 it was 670 nM.
Regarding `Brc1ccc(-c2nsc3cc(CCCCCN4CCOCC4)ccc23)cc1`, the IC50 on Cycloartenol synthase came to 650 nM; in experiment [1], 1100 nM; in experiment [2] it was 50 nM; against Lanosterol synthase, 100 nM; on Lanosterol synthase ERG7 it was 400 nM.
For `CCN(CC)C(=O)CCCC[C@H]1CC[C@H](N(C)S(=O)(=O)c2ccc(C(F)(F)F)cc2)CC1`, the IC50 against Cycloartenol synthase was 2000 nM; in experiment [1], more than 100000 nM; in experiment [2] it was more than 100000 nM; at Lanosterol synthase, more than 10000 nM; against Lanosterol synthase ERG7 it was more than 100000 nM.
In the case of `C=CCN(C)CCCCC[C@H]1CC[C@H](N(C)C(=O)Oc2ccc(C(F)(F)F)cc2)CC1`, the concentration for half-maximal inhibition (IC50) was 1000 nM against Cycloartenol synthase; 70 nM in experiment [1]; 340 nM in experiment [2]; 140 nM at Lanosterol synthase; 50 nM against Lanosterol synthase ERG7.
For `C=CCN(C)CCCCCCOc1ccc2c(-c3ccc(Br)cc3)nn(C)c2c1` the same measures were 2600 nM, 3000 nM, more than 5000 nM, 2300 nM and 290 nM.
Take `C=CCN(C)CCCCCCOc1ccc2c(-c3ccc(Br)cc3)nsc2c1`: the IC50 at Cycloartenol synthase came out at 950 nM; in experiment [1], 340 nM; in experiment [2] it was 230 nM; against Lanosterol synthase it was 160 nM; at Lanosterol synthase ERG7, 70 nM.
With `C=CCN(C)CCCCCCOc1ccc(-c2nsc3cc(Br)ccc23)cc1`, the IC50 against Cycloartenol synthase was 10000 nM; in experiment [1] it was more than 5000 nM; in experiment [2] it was 550 nM; against Lanosterol synthase it was 20300 nM; against Lanosterol synthase ERG7, 280 nM. In experiment [3], the Ratio IC50 turned out to be 40.
As for `CCN(CC)C1(CCCC[C@H]2CC[C@H](N(C)S(=O)(=O)c3ccc(C(F)(F)F)cc3)CC2)CC1`, the IC50 stood at 320 nM against Cycloartenol synthase; 400 nM in experiment [1]; 1300 nM in experiment [2]; 440 nM on Lanosterol synthase; 500 nM at Lanosterol synthase ERG7.
Take `C=CCN(C)CCCCOc1ccc2c(-c3ccc(Br)cc3)nsc2c1`: the concentration for half-maximal inhibition (IC50) against Cycloartenol synthase amounted to 70 nM; in experiment [1] it was 250 nM; in experiment [2], 200 nM; against Lanosterol synthase, 260 nM; at Lanosterol synthase ERG7 it was 700 nM.
For the compound `CCN(CCO)CCCCOc1ccc2c(-c3ccc(Br)cc3)nsc2c1`, the IC50 against Cycloartenol synthase came to 2300 nM; in experiment [1], 6500 nM; in experiment [2], 50 nM; on Lanosterol synthase it was 520 nM; against Lanosterol synthase ERG7, 700 nM. The Ratio IC50 in experiment [3] was 10.
On to `CCN(CC)C(C)(C)CCCC[C@H]1CC[C@H](N(C)S(=O)(=O)c2ccc(C(F)(F)F)cc2)CC1`, for which the concentration for half-maximal inhibition (IC50) was 4100 nM against Cycloartenol synthase; more than 100000 nM in experiment [1]; 1000 nM in experiment [2]; 4930 nM against Lanosterol synthase; 7000 nM against Lanosterol synthase ERG7.
As for `CCN(CCO)CCCCC[C@H]1CC[C@H](N(C)S(=O)(=O)c2ccc(C(F)(F)F)cc2)CC1`, the half-inhibitory concentration (IC50) stood at 3000 nM at Cycloartenol synthase, 1600 nM in experiment [1], 450 nM at Lanosterol synthase and 270 nM against Lanosterol synthase ERG7.
Regarding `CC(=O)N(CCO)CCCCOc1ccc2c(-c3ccc(Br)cc3)nsc2c1`, the half-inhibitory concentration (IC50) at Cycloartenol synthase was 800 nM; in experiment [1] it was 5500 nM; on Lanosterol synthase it was more than 1000 nM; against Lanosterol synthase ERG7, 100000 nM.
Consider `C=CCN(C)C/C=C/COc1ccc2c(-c3ccc(Br)cc3)coc2c1`, for which the IC50 was found to be 3000 nM on Cycloartenol synthase, 1200 nM in experiment [2], 90000 nM against Lanosterol synthase and 210 nM on Lanosterol synthase ERG7.
Consider `C=CCN(C)CCCCC[C@H]1CC[C@H](N(C)S(=O)(=O)c2ccc(C(F)(F)F)cc2)CC1`, for which the IC50 against Cycloartenol synthase was 440 nM; in experiment [1], 300 nM; in experiment [2], 120 nM; at Lanosterol synthase, 100 nM; against Lanosterol synthase ERG7, 300 nM.
As to `CN([C@H]1CC[C@H](CCCCCN(CCO)CCO)CC1)S(=O)(=O)c1ccc(C(F)(F)F)cc1`, the IC50 stood at 1500 nM against Cycloartenol synthase; 2700 nM in experiment [1]; 400 nM in experiment [2]; 720 nM on Lanosterol synthase; 1500 nM at Lanosterol synthase ERG7.
As for `CCN(CCO)CCCC#Cc1ccc2c(-c3ccc(Br)cc3)nsc2c1`, the IC50 against Cycloartenol synthase is 1700 nM; in experiment [1] it was more than 10000 nM; in experiment [2], 2250 nM; against Lanosterol synthase it was 230 nM; against Lanosterol synthase ERG7 it was 5000 nM.
For the compound `C=CCN(C)Cc1ccc(-c2ccc(C(=O)c3ccc(Br)cc3)cc2)cc1`, the IC50 turned out to be 250 nM on Cycloartenol synthase; 600 nM in experiment [1]; 50 nM in experiment [2]; 250 nM at Lanosterol synthase; 320 nM on Lanosterol synthase ERG7. Further, in experiment [3], the Ratio IC50 was 5.

The values above are taken from ChEMBL document CHEMBL1143323, “Oxidosqualene cyclase from Saccharomyces cerevisiae, Trypanosoma cruzi, Pneumocystis carinii and Arabidopsis thaliana expressed in yeast: a model for the development of novel antiparasitic agents” (Bioorg Med Chem Lett, 2009).
